# Experimental data published in ChEMBL document CHEMBL4765378, “Discovery of simplified benzazole fragments derived from the marine benzosceptrin B as necroptosis inhibitors involving the receptor interacting protein Kinase-1” (Eur J Med Chem, 2020).
# Calls of active or inactive are those of the source. The rule behind the calls is not given here. Where a SMILES comes first, the peptide text is derived from it. The star is where a group is joined. Cbz = O=C(OCc1ccccc1)*; CH2F = FC*
# Assays:
# [1] = target: T1, Receptor-interacting serine/threonine-protein kinase 1 (Homo sapiens) (UniProt Q13546); experiment: Inhibition of RIPK1 in human FADD-deficient Jurkat I 2.1 cells assessed as protection against TNFalpha-induced necroptosis by measuring remaining viable cells at 10 uM measured after 24 hrs by MTS assay relative to TNFalpha; type: cell-based
# T1 sequence (whole entry): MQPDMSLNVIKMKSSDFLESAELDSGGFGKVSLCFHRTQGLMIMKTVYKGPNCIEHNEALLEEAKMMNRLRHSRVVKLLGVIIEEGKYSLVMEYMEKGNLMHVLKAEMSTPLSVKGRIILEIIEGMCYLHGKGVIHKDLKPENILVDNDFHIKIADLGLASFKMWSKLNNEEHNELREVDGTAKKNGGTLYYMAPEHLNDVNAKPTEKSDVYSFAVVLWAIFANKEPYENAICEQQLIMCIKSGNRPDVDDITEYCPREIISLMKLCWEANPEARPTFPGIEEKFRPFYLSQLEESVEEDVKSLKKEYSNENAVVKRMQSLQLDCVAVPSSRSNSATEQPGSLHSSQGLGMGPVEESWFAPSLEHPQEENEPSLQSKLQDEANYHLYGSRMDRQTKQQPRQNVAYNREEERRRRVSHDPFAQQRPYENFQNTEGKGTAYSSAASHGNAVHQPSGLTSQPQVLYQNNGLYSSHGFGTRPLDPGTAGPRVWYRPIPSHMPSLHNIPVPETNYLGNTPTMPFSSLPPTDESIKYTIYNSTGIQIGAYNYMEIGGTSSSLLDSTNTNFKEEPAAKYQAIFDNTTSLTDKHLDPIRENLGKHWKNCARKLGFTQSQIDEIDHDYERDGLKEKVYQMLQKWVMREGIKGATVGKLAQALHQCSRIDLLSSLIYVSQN
# Procedure, shortened: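 FADD-deficient Jurkat cells co-treated 24 h with 10 ng/ml human recombinant TNF-α and 10 μM compound; MTS viability normalized to DMSO control (100%); protection delta = viability with TNF-α plus compound minus viability with TNF-α alone (negative if toxic); n = 3.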
# [2] = Cytotoxicity against human FADD-deficient Jurkat I 2.1 cells assessed as reduction in cell viability at >10 uM measured after 24 hrs by MTS assay; type: cell-based; details: jurkat i 2.1, 24 h
# Jurkat [3] = experiment: Protection against TRAIL-induced apoptosis in human Jurkat assessed as increase in cell viability at 20 uM measured after 24 hrs by MTS assay; type: functional, cell-based
# Jurkat [4] = experiment: Protection against staurosporine-induced apoptosis in human Jurkat assessed as increase in cell viability at 20 uM measured after 24 hrs by MTS assay; type: functional, cell-based
smiles,measurement,setting,value
CCCCCCNc1nc2ccc([N+](=O)[O-])cc2[nH]1,Activity,[1],23.6%
O=[N+]([O-])c1ccc2nc(NCc3ccccc3)[nH]c2c1,Activity,[1],9%
O=[N+]([O-])c1ccc2nc(Nc3ccccc3)[nH]c2c1,Activity,[1],41.9%
same,Activity,[2],Toxic
COCCNc1nc2ccc([N+](=O)[O-])cc2[nH]1,Activity,[1],5.6%
C#Cc1ccc2nc(NCCCC)[nH]c2c1,Activity,[1],-21.3%
C=CCNc1nc2ccc([N+](=O)[O-])cc2[nH]1,Activity,[1],4.7%
CCCCNc1nc2ccc(-c3cccc([N+](=O)[O-])c3)cc2[nH]1,Activity,[1],-20.6%
CC(C)Nc1nc2cccc([N+](=O)[O-])c2[nH]1,Activity,[1],1%
Clc1ccc2nc(NC3CCCCC3)[nH]c2c1,Activity,[1],38.2%
COC(=O)c1cccc2nc(NC3CCCCC3)[nH]c12,Activity,[1],21.7%
CCCCNc1nc2ccc(-n3cnnn3)cc2[nH]1,Activity,[1],-1.32%
CCCCNc1nc2ccc(-c3cccs3)cc2[nH]1,Activity,[1],-20.5%
CC(C)Nc1nc2ccc([N+](=O)[O-])cc2[nH]1,Activity,[1],16.2%
CCNc1nc2ccc(-c3ccccc3Cl)cc2[nH]1,Activity,[1],4.9%
CCCCNc1nc2cccc(C(=O)OC)c2[nH]1,Activity,[1],29.2%
CCCCNc1nc2ccc(Br)cc2[nH]1,Activity,[1],7.3%
CCCCNc1nc2ccc(C(=O)NCCc3ccccc3)cc2[nH]1,Activity,[1],2.6%
CCCCNc1nc2cc(C(F)(F)F)cc(Br)c2[nH]1,Activity,[1],23.7%
CC(C)[C@H](NC(=O)OCc1ccccc1)C(=O)N[C@@H](C)C(=O)N[C@@H](CC(=O)O)C(=O)CF (Cbz-Val-Ala-Asp-CH2F),Activity,Jurkat [3],inactive
same,Activity,Jurkat [4],inactive
CCCCNc1nc2ccc(C(=O)NCCCc3ccccc3)cc2[nH]1,Activity,[1],-3.6%
CCCCNc1nc2ccc(I)cc2[nH]1,Activity,[1],-16.3%
CCNC(=O)CNc1nc2ccc([N+](=O)[O-])cc2[nH]1,Activity,[1],1.9%
O=[N+]([O-])c1ccc2nc(Nc3ccc(C(F)(F)F)cc3)[nH]c2c1,Activity,[1],-30.8%
CCCCNc1nc2ccc(C(=O)OC)cc2[nH]1,Activity,[1],2.9%
CCNc1nc2ccc(-c3cccc(OC)c3)cc2[nH]1,Activity,[1],-12.8%
CCCCCCCCNc1nc2ccc([N+](=O)[O-])cc2[nH]1,Activity,[1],6.4%
CCCCNc1nc2ccc(-c3cn(Cc4ccccc4)nn3)cc2[nH]1,Activity,[1],-10.5%
Oc1ccc(-c2cc3cccnc3[nH]2)cc1,Activity,[1],57.9%
CCNc1nc2ccc(Br)cc2[nH]1,Activity,[1],10.4%
O=[N+]([O-])c1ccc2nc(Nc3ccc(Br)cc3)[nH]c2c1,Activity,[1],-6.1%
Brc1ccc2nc(NC3CCCCC3)[nH]c2c1,Activity,[1],43.7%
CCCCNC(=O)CNc1nc2ccc([N+](=O)[O-])cc2[nH]1,Activity,[1],4.6%
Cc1ccc2nc(NC3CCCCC3)[nH]c2c1,Activity,[1],7%
CCNc1nc2ccc(-c3cccc([N+](=O)[O-])c3)cc2[nH]1,Activity,[1],-19.4%
O=[N+]([O-])c1cccc2nc(NCc3ccccc3)[nH]c12,Activity,[1],5.1%
CCCCNc1nc2ccc([N+](=O)[O-])cc2s1,Activity,[1],28%
CN(C)c1ccc(Nc2nc3ccc([N+](=O)[O-])cc3[nH]2)cc1,Activity,[1],14%
CCOC(=O)CNc1nc2ccc([N+](=O)[O-])cc2[nH]1,Activity,[1],15.3%
CCCNc1nc2ccc([N+](=O)[O-])cc2[nH]1,Activity,[1],20%
C#CCNc1nc2ccc([N+](=O)[O-])cc2[nH]1,Activity,[1],3.4%
O=[N+]([O-])c1ccc(Nc2nc3ccc([N+](=O)[O-])cc3[nH]2)cc1,Activity,[1],3.6%
CCCCNc1nc2cccc([N+](=O)[O-])c2[nH]1,Activity,[1],1.2%
CCCCNc1nc2ccc(-c3cccc(OC)c3)cc2[nH]1,Activity,[1],-16.8%
O=[N+]([O-])c1cccc2nc(NC3CCCCC3)[nH]c12,Activity,[1],13%
CCCCNc1nc2ccc(C(=O)NCc3ccccc3)cc2[nH]1,Activity,[1],5%
N#Cc1ccc(Nc2nc3ccc([N+](=O)[O-])cc3[nH]2)cc1,Activity,[1],-31.4%
O=[N+]([O-])c1ccc2nc(NC3CCCCC3)[nH]c2c1,Activity,[1],68.1%
same,Activity,[2],Toxic
CC(C)CNc1nc2ccc([N+](=O)[O-])cc2[nH]1,Activity,[1],53.7%
same,Activity,[2],Toxic
CCNc1nc2ccc([N+](=O)[O-])cc2[nH]1,Activity,[1],6.4%
CCCCNc1nc2ccc(C#C[Si](C)(C)C)cc2[nH]1,Activity,[1],-18.5%
CCCCNc1nc2ccc(C#N)cc2[nH]1,Activity,[1],6.3%
O=[N+]([O-])c1cccc2nc(Nc3ccccc3)[nH]c12,Activity,[1],0%
O=C(Nc1nc2ccc([N+](=O)[O-])cc2[nH]1)c1ccccc1,Activity,[1],-21.3%
O=[N+]([O-])c1ccc2sc(Cl)nc2c1,Activity,[1],0.1%
COCCNc1nc2cccc([N+](=O)[O-])c2[nH]1,Activity,[1],-2.3%
